Published values from different studies.
Protocols differ between the studies behind these lines.
Neuronal acetylcholine receptor; alpha9/alpha10: Neuronal acetylcholine receptor; alpha9/alpha10 (Homo sapiens, UniProt Q9GZZ6+Q9UGM1)
CA2: Carbonic anhydrase 2 (CA2, Homo sapiens, UniProt P00918)

| SMILES | target | test | conditions | endpoint | result |
| --- | --- | --- | --- | --- | --- |
| CCCNC(=O)c1ccc(N2CC[N+](CC)(CC)CC2)cc1 | Neuronal acetylcholine receptor; alpha9/alpha10 | ion current, agonist, two-electrode voltage clamp | oocytes | EC50 | 11 µM |
| CNC(=O)c1ccc(-c2cnn3ccc(C(=O)N(C)c4ccc(Cl)c(C(=O)OC)c4)cc23)cc1 | Receptor tyrosine-protein kinase erbB-2 (ERBB2, Homo sapiens, UniProt P04626) | enzyme activity, inhibitor | – | IC50 | > 30 µM |
| CC[N+]1(CC)CCN(c2ccc(NC(=O)c3cccc(C)n3)cc2)CC1 | Neuronal acetylcholine receptor; alpha9/alpha10 | ion current, agonist, two-electrode voltage clamp | oocytes | EC50 | 0.83 µM |
| COc1ccc(S(=O)(=O)Oc2cccc(C=NNC(=O)c3ccc(F)cc3)c2)cc1 | CA2 | enzyme activity, inhibitor, absorbance | – | IC50 | 0.139 µM |
| COc1ccc2c3c([nH]c2c1)CCN(C)CC3 | Neuronal acetylcholine receptor; alpha9/alpha10 | ion current, antagonist, two-electrode voltage clamp | oocytes | IC50 | 3 µM |
| COc1ccc(S(=O)(=O)Oc2ccccc2C=NNC(=O)c2ccc(F)cc2)cc1 | CA2 | enzyme activity, inhibitor, absorbance | – | IC50 | 0.156 µM |
| COC(=O)c1cc(N(C)C(=O)c2ccn3ncc(-c4ccc(C(=O)O)cc4)c3c2)ccc1Cl | cAMP-dependent protein kinase catalytic subunit alpha (PRKACA, Homo sapiens, UniProt P17612) | enzyme activity, inhibitor | – | IC50 | > 30 µM |
| COc1ccc(S(=O)(=O)Oc2ccc(C=NNC(=O)c3ccc(F)cc3)cc2)cc1 | CA2 | enzyme activity, inhibitor, absorbance | – | IC50 | 0.0974 µM |
| CNC(=O)c1ccc(-c2cnn3ccc(C(=O)N(C)c4ccc(Cl)c(C(=O)O)c4)cc23)cc1 | STE20-like serine/threonine-protein kinase (SLK, Homo sapiens, UniProt Q9H2G2) | enzyme activity, inhibitor | – | IC50 | > 30 µM |
| COc1ccc2[nH]c3c(c2c1)CCN(C)CC3 | Neuronal acetylcholine receptor; alpha9/alpha10 | ion current, antagonist, two-electrode voltage clamp | oocytes | IC50 | 3.2 µM |
